Source: PubChem BioAssay (Johns Hopkins Ion Channel Center)
Sampled rows, rich in hits. Any-hit rate of the full collection: about 2.3%.
TRPC6 activator = mouse TRPC6 channel activators, primary screen, cell-based, HEK293, membrane potential dye; AID 2550, 2010; Short transient receptor potential channel 6 (Mus musculus), Q61143; 310,000 tested, 0.13% active; B-score at 10 µM; HEK293-TRPC6 membrane potential dye fluorescence; stronger effect = higher value;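 active = B-score of the integrated fluorescence ratio above library mean plus 3 SD, and starting fluorescence ratio within library mean plus 5 SD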;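 also: higher score means more depolarization so channel activation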
TRPC4 inh = inhibitors of mouse TRPC4 channel, primary screen, Fluo4 calcium, HEK293 TRPC4beta/mu-opioid cells; Short transient receptor potential channel 4 (Mus musculus), Q9QUQ5; DAMGO-evoked Fluo4 calcium flux; stronger effect = lower value; B-score at 10 µM; 300,000 tested, 0.39% active;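 active = B-score over 3 SD under the library average, no early fluorescence shift, positive overall ratio signal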
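System: stable TRPC4beta/mu-opioid receptor HEK293 cells; Dosing: single-point compound dosing; Measured by: Fluo4 Ca2+ flux fluorescence; Read-out basis: per-well B score of integrated baseline-normalized Fluo4 ratio.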
TRPC4 potent = positive allosteric modulators of TRPC4, primary screen, cell-based, mouse TRPC4beta, HEK293 mu-opioid, Fluo-4 calcium. Short transient receptor potential channel 4 (Mus musculus), Q9QUQ5. DAMGO EC20, Fluo-4 Ca2+ flux; stronger effect = higher value. B-score at 10 µM. 310,000 tested, 0.42% active. AID 2227, 2009;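 active = B-score of calcium response area above 5 SD of library B-scores, with initial fluorescence ratio within 5 SD of library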;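 also: B-score of integrated fluorescence ratio over time as area under calcium response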
TRPC4 agonist = activators of mouse TRPC4 channel, primary screen, Fluo4 calcium, HEK293 TRPC4beta/mu-opioid cells | Short transient receptor potential channel 4 (Mus musculus), Q9QUQ5 | Fluo4 calcium fluorescence; stronger effect = higher value | B-score at 10 µM | 310,000 tested, 0.49% active | AID 2237, 2010;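 active = B-score above 5 SD of library B-scores, and initial fluorescence ratio not above library mean plus 5 SD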;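 also: positive B-score marks a calcium rise read as TRPC4 activation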
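Incubation: 45 min room-temperature Fluo4 loading, 110 s read / System: HEK293 cells stably co-expressing mouse TRPC4beta and mu-opioid receptor / Signal: Fluo4 fluorescence, kinetic / Control set: buffer (low) and maximal DAMGO (high) / Measure: integrated baseline-normalised fluorescence ratio, converted to per-well B score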
TRPC6 inhibitor = mouse TRPC6 channel inhibitors, primary screen, cell-based, HEK293, membrane potential dye; Short transient receptor potential channel 6 (Mus musculus), Q61143; ACh-evoked depolarization; stronger effect = lower value; B-score at 10 µM; 310,000 tested, 1.1% active;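 active = B-score under library mean minus 3 SD, initial fluorescence not abnormally high, positive integrated signal ratio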;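 also: B-score derived from integrated fluorescence ratio over the kinetic read; more negative B-score means stronger inhibition of depolarization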
TRPC4 sel inh 2 = second selectivity test of TRPC6 inhibitors: effect on mouse TRPC4; shares compounds with TRPC6 inhibitor; HEK293 TRPC4/MOR, membrane potential dye fluorescence; channel activated by saturating DAMGO dose; inhibition, % at 10 µM; 920 tested, 42% active; AID 2776;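 active = compounds whose fluorescence signal differed from control wells by over 3 SD, either direction, in both duplicate plates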
TRPC4 spec = mouse TRPC4 modulation by TRPC6 hits, confirmation, selectivity assay for TRPC6 inhibitor project, cell-based, HEK293 TRPC4/mu-opioid, membrane potential dye. shares compounds with TRPC6 inhibitor. membrane potential fluorescence. activity change, negative = inhibition, % at 10 µM. 920 tested, 61% active. AID 2777, 2010;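 active = rise or fall in signal beyond 3 SD of buffer-only wells in both replicate plates, either sign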;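 also: integrated kinetic ratio of fluorescence range over baseline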
HEK293 MPD ctr 2-1 = nonspecific membrane potential effects, parental HEK293, confirmation, counter-screen for TRPC6 inhibitor project, cell-based, second counter screen | shares compounds with TRPC6 inhibitor | parental HEK293 membrane potential dye fluorescence; maximal acetylcholine challenge after compound addition | signal change vs control, % at 10 µM | 920 tested, 31% active | AID 2779, 2010;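 active = membrane potential signal moving either way by over 3 SD of the maximum-effect control, in both duplicate plates, meaning non-specific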
HEK293 MPD ctr-1 = membrane potential modulation in parental HEK293, confirmation, counter-screen for TRPC6 inhibitor project, cell-based; shares compounds with TRPC6 inhibitor; 920 tested, 60% active; parental HEK293 membrane potential dye fluorescence; AID 2780, 2010; membrane potential signal change, % at 10 µM;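 active = membrane potential signal shifting up or down by more than 3 SD of buffer-only wells, on both duplicate plates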
HEK293 MPD ctr-2 = parental HEK293 membrane potential modulation, confirmation, counter-screen for TRPC6 modulator project, cell-based; shares compounds with TRPC6 inhibitor; membrane potential signal change, % at 10 µM; 2,400 tested, 51% active; membrane potential dye fluorescence;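 active = membrane potential signal moves up or down beyond 5 SD from buffer-only wells, on both duplicate plates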
HEK293 MPD ctr 2-2 = parental HEK293 nonspecific activity of TRPC6 modulators, second screen. shares compounds with TRPC6 inhibitor. inhibition, % at 10 µM. 2,400 tested, 14% active. membrane potential dye fluorescence; after compound, maximal acetylcholine stimulation;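 active = membrane potential signal drops by more than 5 SD from the mean control signal, in both duplicate plates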;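 also: plate controls were acetylcholine ECmax control wells for no effect and buffer only wells for full effect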
TRPC4/MOR mod = TRPC4 modulation by TRPC6 hit compounds, confirmation, selectivity assay for TRPC6 modulator project, cell-based, HEK293 TRPC4/mu-opioid, membrane potential dye, mouse; shares compounds with TRPC6 inhibitor; membrane potential fluorescence; percent change from control (negative = decrease, positive = increase), % at 10 µM; 2,400 tested, 69% active;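 active = membrane potential signal moved up or down beyond 5 SD of buffer control wells, in both duplicate plates, actives on both sides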;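 also: plate controls were assay buffer wells for no effect and DAMGO maximal-effect wells for full effect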
TRPC4/MOR inh 2 = mouse TRPC4 off-target activity of TRPC6 modulators, second screen. HEK293 TRPC4/mu-opioid, membrane potential dye fluorescence; stimulated with maximal-effect DAMGO. shares compounds with TRPC6 inhibitor. inhibition, % at 10 µM. 2,400 tested, 55% active;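 active = drop in membrane potential signal beyond 5 SD of the control wells in both duplicate plates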;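 also: TRPC4 counter screen for TRPC6 hits run under conditions tuned for TRPC6 not TRPC4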
TRPC6 block conf = mouse TRPC6 channel inhibitors, confirmation, HEK293 cells, membrane potential dye, duplicate | ACh-evoked depolarization | 3,300 tested, 43% active | inhibition, % at 10 µM | shares compounds with TRPC6 inhibitor;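 active = fluorescence ratio falls more than 5 SD below the full-stimulation control mean, in both duplicate runs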;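 also: integrated fluorescence ratio of peak minus minimum over baseline after agonist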
TRPC6 act confirm = mouse TRPC6 channel activators, confirmation, HEK293 cells, membrane potential dye, duplicate; AID 488961, 2010; shares compounds with TRPC6 inhibitor; activation, % at 10 µM; HEK293-TRPC6 membrane potential dye fluorescence, FDSS; 2,800 tested, 11% active;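 active = ratio signal rise beyond 5 SD above unstimulated control wells' mean, seen in both duplicate runs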;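 also: plate controls were buffer EC0 wells for no effect and acetylcholine ECmax response for full effect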
* marks the source's active call; other numbers are inactive results; i = inactive; · = no result given.

SMILES	TRPC6 activator	TRPC4 inh	TRPC4 potent	TRPC4 agonist	TRPC6 inhibitor	HEK293 MPD ctr-2	HEK293 MPD ctr 2-2	TRPC4/MOR mod	TRPC4/MOR inh 2	TRPC6 block conf	TRPC6 act confirm	others
O=C(N=Nc1c(O)[nH]c2ccc(Cl)cc12)c1cc(-c2cccs2)nc2ccccc12	i	i	i	i	-5.68*	i	i	i	i	i	i
c1ccc(-c2nc3ccccc3[nH]2)nc1	i	i	i	i	i	·	·	·	·	·	·
Cc1ccc(Oc2ccc(NC(=O)Cn3ccsc3=N)cc2)cc1	i	i	i	60*	-8.29*	·	·	·	·	89.0%*	i	TRPC4 sel inh 2=29.0%*;TRPC4 spec=i;HEK293 MPD ctr 2-1=i;HEK293 MPD ctr-1=i
Nc1nonc1C(=O)NCCNCc1ccccc1OCc1ccc(F)cc1	i	i	i	i	-6.31*	141.0%*	i	12.5%*	86.5%*	46.5%*	·
O=C(CCN1CCN2CCCC2C1)N1c2ccccc2Sc2ccc(Cl)cc21 (stereo not drawn)	i	i	i	i	i	·	·	·	·	·	·
Cc1ccc(-c2c[n+](Cc3ccc(Cl)cc3)c3n2CCC3)cc1	i	i	i	i	i	·	·	·	·	·	·
COc1ccc(CCn2c(=N)c(C(=O)N3CCN(C)CC3)cc3c(=O)n4ccccc4nc32)cc1	i	i	i	i	-7.18*	-274.5%*	83.5%*	-49.5%*	62.0%*	68.0%*	i
Cc1cc(C)c2[nH]c(C(=O)N3CCC(n4nccc4NC(=O)C4CC4)CC3)c(C)c2c1	i	i	i	i	i	·	·	·	·	·	·
Cc1cc(NC(=O)CSc2ccc3nnc(-c4cccs4)n3n2)no1	i	i	i	i	-5.3*	-159.0%*	i	-35.5%*	i	i	i
